pEC50, pIC50: −log10 of the molar value. Activity calls are given as the source filed them. The rule behind the calls is not given here.
What was measured:
[1] = biological target: Metabotropic glutamate receptor 5 (Rattus norvegicus) (UniProt P31424); assay: Modulation of rat mGlu5 receptor assessed as assessed as calcium mobilization at 30 uM by cell based fluorescence assay; type: functional
[2] = biological target: Metabotropic glutamate receptor 3 (Rattus norvegicus, UniProt P31422); assay: Negative allosteric modulation of rat mGlu3 receptor assessed as calcium mobilization by cell based fluorescence assay; type: functional
Sequence of Metabotropic glutamate receptor 3 (P31422 whole entry): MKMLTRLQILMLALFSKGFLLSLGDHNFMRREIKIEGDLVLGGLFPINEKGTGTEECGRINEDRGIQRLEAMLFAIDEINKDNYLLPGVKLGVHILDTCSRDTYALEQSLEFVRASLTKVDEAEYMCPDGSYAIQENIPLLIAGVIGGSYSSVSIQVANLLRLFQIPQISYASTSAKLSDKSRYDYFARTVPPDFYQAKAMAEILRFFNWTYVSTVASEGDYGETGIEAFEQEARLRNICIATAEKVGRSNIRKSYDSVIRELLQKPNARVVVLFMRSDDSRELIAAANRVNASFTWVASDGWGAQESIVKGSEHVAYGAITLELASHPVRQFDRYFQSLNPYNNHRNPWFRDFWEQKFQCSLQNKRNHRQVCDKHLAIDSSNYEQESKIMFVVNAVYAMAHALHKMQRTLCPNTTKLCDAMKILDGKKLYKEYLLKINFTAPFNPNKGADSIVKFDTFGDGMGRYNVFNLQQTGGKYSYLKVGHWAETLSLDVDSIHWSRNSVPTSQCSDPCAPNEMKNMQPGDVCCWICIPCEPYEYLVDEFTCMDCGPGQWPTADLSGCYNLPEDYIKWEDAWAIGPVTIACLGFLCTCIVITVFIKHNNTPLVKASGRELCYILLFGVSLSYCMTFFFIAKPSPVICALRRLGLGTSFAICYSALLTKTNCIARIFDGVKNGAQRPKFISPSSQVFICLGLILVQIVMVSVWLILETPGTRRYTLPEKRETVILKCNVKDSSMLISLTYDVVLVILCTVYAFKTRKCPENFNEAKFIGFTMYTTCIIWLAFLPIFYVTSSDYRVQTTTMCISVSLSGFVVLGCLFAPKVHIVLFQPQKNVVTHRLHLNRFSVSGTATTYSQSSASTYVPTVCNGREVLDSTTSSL
How it was run: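 Cell line stably expressing rat mGlu3 with the promiscuous G-protein Gα15. Calcium mobilization with fluorescence read-out, inhibition of the glutamate response. Full concentration-response curves, top concentration 30 μM. % Glu Max is the response with 30 μM test compound as a percentage of the maximal response to 100 μM glutamate. Values averaged over n-3.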

[3] = biological target: Metabotropic glutamate receptor 3 (Rattus norvegicus) (UniProt P31422); assay: Negative allosteric modulation of rat mGlu3 receptor assessed as amplitude response at 30 uM relative to glutamate
Sequence of Metabotropic glutamate receptor 3 (Rattus norvegicus) (P31422 23-879 limits assumed): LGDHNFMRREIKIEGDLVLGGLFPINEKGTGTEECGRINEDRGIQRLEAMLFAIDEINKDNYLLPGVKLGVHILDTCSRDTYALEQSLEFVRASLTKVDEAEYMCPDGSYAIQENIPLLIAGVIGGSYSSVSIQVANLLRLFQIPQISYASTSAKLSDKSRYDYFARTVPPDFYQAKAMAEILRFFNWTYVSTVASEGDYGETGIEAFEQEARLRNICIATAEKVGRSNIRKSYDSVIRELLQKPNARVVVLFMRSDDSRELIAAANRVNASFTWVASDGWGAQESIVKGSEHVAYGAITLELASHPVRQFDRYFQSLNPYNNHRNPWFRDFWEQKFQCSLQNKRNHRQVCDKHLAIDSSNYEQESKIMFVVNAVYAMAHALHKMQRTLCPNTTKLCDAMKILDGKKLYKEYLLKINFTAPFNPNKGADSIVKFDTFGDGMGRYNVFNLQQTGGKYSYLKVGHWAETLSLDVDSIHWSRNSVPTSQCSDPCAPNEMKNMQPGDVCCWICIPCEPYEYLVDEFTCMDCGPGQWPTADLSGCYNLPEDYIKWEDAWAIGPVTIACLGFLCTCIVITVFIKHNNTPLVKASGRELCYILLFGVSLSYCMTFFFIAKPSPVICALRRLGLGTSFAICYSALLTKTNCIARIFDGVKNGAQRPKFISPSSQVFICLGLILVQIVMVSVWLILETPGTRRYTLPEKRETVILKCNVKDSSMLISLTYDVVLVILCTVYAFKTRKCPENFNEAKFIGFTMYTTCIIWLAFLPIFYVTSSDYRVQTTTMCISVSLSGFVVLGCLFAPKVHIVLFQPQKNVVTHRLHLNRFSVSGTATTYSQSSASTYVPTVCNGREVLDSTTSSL
How it was run: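 Calcium mobilization in cell line stably expressing rat mGlu3 with promiscuous Gα15; fluorescence read-out; amplitude of glutamate response with 30 μM test compound expressed as percentage of maximal response (100 μM glutamate); average of n = 3.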

[4] = biological target: Metabotropic glutamate receptor 5 (Rattus norvegicus, UniProt P31424); assay: Modulation of rat mGlu5 receptor assessed as calcium mobilization by cell based fluorescence assay; type: functional
Sequence of Metabotropic glutamate receptor 5 (P31424 whole entry): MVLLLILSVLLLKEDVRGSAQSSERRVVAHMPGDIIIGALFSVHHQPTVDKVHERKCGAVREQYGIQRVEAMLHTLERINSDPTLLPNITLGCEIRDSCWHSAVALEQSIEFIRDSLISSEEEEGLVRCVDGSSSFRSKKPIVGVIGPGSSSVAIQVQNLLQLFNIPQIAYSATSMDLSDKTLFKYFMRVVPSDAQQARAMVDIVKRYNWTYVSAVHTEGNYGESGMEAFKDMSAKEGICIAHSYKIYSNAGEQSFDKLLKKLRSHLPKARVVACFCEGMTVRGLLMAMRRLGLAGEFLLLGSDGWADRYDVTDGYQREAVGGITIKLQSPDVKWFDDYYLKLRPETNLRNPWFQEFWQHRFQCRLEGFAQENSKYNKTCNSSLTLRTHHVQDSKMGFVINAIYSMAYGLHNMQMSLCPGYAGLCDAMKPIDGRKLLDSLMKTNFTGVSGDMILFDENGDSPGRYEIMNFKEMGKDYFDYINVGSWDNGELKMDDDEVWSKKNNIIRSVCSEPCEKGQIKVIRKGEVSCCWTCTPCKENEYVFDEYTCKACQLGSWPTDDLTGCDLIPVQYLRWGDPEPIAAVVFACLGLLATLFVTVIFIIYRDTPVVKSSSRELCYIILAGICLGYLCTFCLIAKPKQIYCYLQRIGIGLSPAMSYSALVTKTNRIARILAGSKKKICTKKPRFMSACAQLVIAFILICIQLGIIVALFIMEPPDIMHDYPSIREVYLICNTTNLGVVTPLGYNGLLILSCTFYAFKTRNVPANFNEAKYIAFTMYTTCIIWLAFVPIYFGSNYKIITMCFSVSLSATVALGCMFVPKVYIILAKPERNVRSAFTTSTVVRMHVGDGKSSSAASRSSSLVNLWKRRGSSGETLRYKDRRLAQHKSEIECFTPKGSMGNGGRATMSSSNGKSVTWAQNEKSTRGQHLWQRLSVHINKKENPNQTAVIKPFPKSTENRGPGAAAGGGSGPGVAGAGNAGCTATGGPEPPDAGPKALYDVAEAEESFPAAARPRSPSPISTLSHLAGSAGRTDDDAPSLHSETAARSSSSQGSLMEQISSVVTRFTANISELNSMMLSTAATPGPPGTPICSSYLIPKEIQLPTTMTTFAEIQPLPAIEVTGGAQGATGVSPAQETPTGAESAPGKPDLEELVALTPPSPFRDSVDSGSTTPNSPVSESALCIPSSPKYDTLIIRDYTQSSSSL
How it was run: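 Calcium mobilization assay with fluorescence read-out in cells expressing mGlu5; full concentration-response curves; % Glu Max is the amplitude of response with 30 μM test compound as a percentage of the maximal response to 100 μM glutamate; values averaged over n-3.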

[5] = biological target: Metabotropic glutamate receptor 5 (Rattus norvegicus) (UniProt P31424); assay: Positive allosteric modulation of rat mGlu5 receptor assessed as calcium mobilization by cell based fluorescence assay; type: functional
[6] = biological target: Metabotropic glutamate receptor 5 (Rattus norvegicus) (UniProt P31424); assay: Negative allosteric modulation of rat mGlu5 receptor assessed as calcium mobilization by cell based fluorescence assay; type: functional

Sequence of Metabotropic glutamate receptor 5 (Rattus norvegicus) (P31424 21-1203 limits assumed): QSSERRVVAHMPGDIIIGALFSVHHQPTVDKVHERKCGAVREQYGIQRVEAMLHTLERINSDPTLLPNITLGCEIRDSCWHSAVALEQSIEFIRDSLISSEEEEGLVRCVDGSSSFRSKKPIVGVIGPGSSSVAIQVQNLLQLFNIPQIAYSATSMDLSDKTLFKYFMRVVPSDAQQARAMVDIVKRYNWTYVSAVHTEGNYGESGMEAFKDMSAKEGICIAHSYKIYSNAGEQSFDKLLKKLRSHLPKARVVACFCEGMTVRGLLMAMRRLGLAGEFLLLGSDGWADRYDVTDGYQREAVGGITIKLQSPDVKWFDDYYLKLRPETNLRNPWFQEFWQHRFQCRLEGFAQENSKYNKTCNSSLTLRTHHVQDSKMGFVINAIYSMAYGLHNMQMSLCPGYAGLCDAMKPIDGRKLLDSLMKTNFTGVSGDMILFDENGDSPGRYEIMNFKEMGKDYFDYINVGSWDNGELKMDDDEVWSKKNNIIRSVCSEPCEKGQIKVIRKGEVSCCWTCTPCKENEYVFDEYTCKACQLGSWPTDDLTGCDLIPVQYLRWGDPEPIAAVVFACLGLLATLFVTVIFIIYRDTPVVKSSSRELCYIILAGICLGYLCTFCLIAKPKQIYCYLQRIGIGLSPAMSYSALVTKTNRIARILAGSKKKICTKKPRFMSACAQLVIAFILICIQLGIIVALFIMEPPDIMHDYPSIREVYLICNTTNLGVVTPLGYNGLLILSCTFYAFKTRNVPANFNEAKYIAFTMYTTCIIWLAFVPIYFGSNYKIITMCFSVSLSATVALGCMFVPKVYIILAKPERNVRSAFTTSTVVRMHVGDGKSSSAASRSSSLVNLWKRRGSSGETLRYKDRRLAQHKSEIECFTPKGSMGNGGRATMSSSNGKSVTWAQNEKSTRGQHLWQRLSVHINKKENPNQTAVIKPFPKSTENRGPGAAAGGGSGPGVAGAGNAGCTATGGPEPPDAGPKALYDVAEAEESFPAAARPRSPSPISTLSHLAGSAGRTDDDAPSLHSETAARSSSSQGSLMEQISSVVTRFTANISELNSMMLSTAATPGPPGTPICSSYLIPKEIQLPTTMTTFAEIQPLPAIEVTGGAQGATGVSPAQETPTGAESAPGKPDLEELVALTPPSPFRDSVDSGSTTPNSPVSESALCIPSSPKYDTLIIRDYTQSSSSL

Compound | Activity [1] | pIC50 [2] | Activity [3] | pEC50 [4] | Activity [5] | Activity [6]
C[C@@H]1CN(c2cccc(F)c2F)C(=O)c2cc(COc3ccc(Cl)cn3)nn21 | 36.1% | 6.07 | 0.33% | 5.18 | Active | –
COc1cccc(OCc2cc3n(n2)[C@H](C)CN(c2ccc(F)cc2)C3=O)c1 | 32.4% | 5.89 | 1.78% | 5.74 | Active | –
C[C@@H]1CN(c2ccc(C#N)cc2)C(=O)c2cc(COc3ccc(Cl)cn3)nn21 | 23.1% | 6.27 | 1.84% | 5.48 | Active | –
C[C@@H]1CN(c2ccc(F)cc2F)C(=O)c2cc(COc3ccc(Cl)cn3)nn21 | 70.8% | 6.55 | 1.34% | 5.59 | Active | –
C[C@@H]1CN(c2ccc(F)cc2)C(=O)c2cc(COc3ccc(Cl)cc3)nn21 | 81.8% | 5.93 | 1.86% | 6.22 | Active | –
C[C@@H]1CN(c2ccc(F)cc2)C(=O)c2cc(COc3ccccc3Cl)nn21 | 84.4% | 6.27 | 1.63% | 6.38 | Active | –
C[C@@H]1CN(c2ccc(F)cc2)C(=O)c2cc(COc3cccc(C(F)(F)F)n3)nn21 | – | 5.63 | 2.06% | < 4.52 | – | –
Cc1ccccc1N1C[C@@H](C)n2nc(COc3ccc(F)cn3)cc2C1=O | 35.8% | 6.46 | 1.72% | < 5.00 | – | Active
Cc1ccc(N2C[C@@H](C)n3nc(COc4ccc(Cl)cn4)cc3C2=O)cc1 | 70.8% | 6.39 | 1.39% | < 5.00 | Active | –
C[C@@H]1CN(c2ccccc2C#N)C(=O)c2cc(COc3ccc(Cl)cn3)nn21 | 38.1% | 6.37 | 1.64% | 5.30 | Active | –
C[C@@H]1CN(c2ccc(F)cc2)C(=O)c2cc(COc3ccc(C(F)(F)F)cc3)nn21 | – | 5.73 | 4.13% | < 4.52 | – | –
C[C@@H]1CN(c2cc(F)cc(F)c2)C(=O)c2cc(COc3ccc(Cl)cn3)nn21 | 33.1% | 6.38 | 2.18% | < 5.00 | Active | –
C[C@@H]1CN(c2cccc(C#N)c2)C(=O)c2cc(COc3ccc(Cl)cn3)nn21 | 32.2% | 6.08 | 1.75% | < 5.00 | Active | –
COc1cccnc1OCc1cc2n(n1)[C@H](C)CN(c1ccc(F)cc1)C2=O | – | 5.17 | -1.14% | < 4.52 | – | –
C[C@@H]1CN(c2cccc(F)c2)C(=O)c2cc(COc3ccc(Cl)cn3)nn21 | 63.5% | 6.69 | 1.38% | 5.22 | Active | –
COc1ccc(OCc2cc3n(n2)[C@H](C)CN(c2ccc(F)cc2)C3=O)cc1 | 40.2% | 5.98 | 1.76% | 5.87 | Active | –
COc1ccccc1OCc1cc2n(n1)[C@H](C)CN(c1ccc(F)cc1)C2=O | 63.7% | 5.60 | 2.32% | < 5.00 | Active | –
C[C@@H]1CN(c2ccc(Cl)cc2)C(=O)c2cc(COc3ccc(F)cn3)nn21 | 51.6% | 6.71 | 2.17% | 6.44 | Active | –
C[C@@H]1CN(c2ncccc2C#N)C(=O)c2cc(COc3ccc(Cl)cn3)nn21 | – | 6.17 | 1.35% | < 4.52 | – | –
C[C@@H]1CN(c2ccc(F)cc2)C(=O)c2cc(COc3ncccc3F)nn21 | 78.5% | 5.96 | 2.22% | 5.37 | Active | –
Cc1ccc(OCc2cc3n(n2)[C@H](C)CN(c2ccc(F)cc2)C3=O)cc1 | 92.5% | 5.92 | 1.72% | 5.97 | Active | –
Cc1cccc(N2C[C@@H](C)n3nc(COc4ccc(Cl)cn4)cc3C2=O)c1 | 69.9% | 6.41 | 1.71% | 5.44 | Active | –
Cc1ccccc1N1C[C@@H](C)n2nc(COc3ccc(Cl)cn3)cc2C1=O | 80.7% | 6.24 | 1.95% | 5.64 | Active | –

Compound | Activity [1] | pIC50 [2] | Activity [3] | pEC50 [4] | Activity [5] | Activity [6]
C[C@@H]1CN(c2cc(F)ccc2C#N)C(=O)c2cc(COc3ccc(Cl)cn3)nn21 | – | 6.28 | 1.55% | < 4.52 | – | –
CCc1ccc(OCc2cc3n(n2)[C@H](C)CN(c2ccc(F)cc2)C3=O)cc1 | 50.8% | 6.08 | 2.29% | 5.49 | Active | –
C[C@@H]1CN(c2ccc(F)cc2)C(=O)c2cc(COc3ccc(C#N)cc3)nn21 | 38.6% | 6.11 | 2.53% | 5.71 | Active | –
COc1ccc(N2C[C@@H](C)n3nc(COc4ccc(Cl)cn4)cc3C2=O)cc1 | 59.4% | 6.36 | 2.07% | 5.36 | Active | –
C[C@@H]1CN(c2ccc(F)cn2)C(=O)c2cc(COc3ccc(Cl)cn3)nn21 | 47.9% | 6.59 | 2.44% | < 5.00 | Active | –
C[C@@H]1CN(c2ccccc2Cl)C(=O)c2cc(COc3ccc(Cl)cn3)nn21 | 51% | 6.48 | 1.87% | 5.26 | Active | –
C[C@@H]1CN(c2ccncc2)C(=O)c2cc(COc3ccc(F)cn3)nn21 | – | 6.06 | 0.77% | < 4.52 | – | –
COc1cccc(OCc2cc3n(n2)[C@H](C)CN(c2ccc(F)cc2)C3=O)n1 | 31.2% | 5.80 | 1.94% | < 5.00 | Active | –
C[C@@H]1CN(c2ccc(F)cc2)C(=O)c2cc(COc3ccc(F)cc3F)nn21 | 82.3% | 6.38 | 1.7% | 6.51 | Active | –
C[C@@H]1CN(c2ccc(F)nc2)C(=O)c2cc(COc3ccc(Cl)cn3)nn21 | 30.6% | 6.39 | 1.45% | < 5.00 | Active | –
C[C@@H]1CN(c2ccc(F)cc2)C(=O)c2cc(COc3cccc(F)c3)nn21 | 86.1% | 6.11 | 1.19% | 7.14 | Active | –
C[C@@H]1CN(c2ccc(F)cc2)C(=O)c2cc(COc3ccccc3F)nn21 | 89.3% | 6.28 | 2.9% | 6.71 | Active | –
C[C@@H]1CN(c2ccc(F)cc2)C(=O)c2cc(COc3ncccc3C(F)(F)F)nn21 | – | 5.53 | 2.11% | < 4.52 | – | –
COc1cccc(N2C[C@@H](C)n3nc(COc4ccc(Cl)cn4)cc3C2=O)c1 | 78% | 6.50 | 2% | 5.29 | Active | –
C[C@@H]1CN(c2cccc(Cl)c2)C(=O)c2cc(COc3ccc(Cl)cn3)nn21 | 65.8% | 6.25 | 1.63% | 5.54 | Active | –
COc1ccc(N2C[C@@H](C)n3nc(COc4ccc(F)cn4)cc3C2=O)cc1 | 32.3% | 6.49 | 1.23% | 5.86 | Active | –
Cc1ccccc1OCc1cc2n(n1)[C@H](C)CN(c1ccc(F)cc1)C2=O | 83.7% | 6.14 | 1.56% | 5.82 | Active | –
C[C@@H]1CN(c2ccc(F)cc2)C(=O)c2cc(COc3ccccc3)nn21 | 87.7% | 6.57 | 2.21% | 7.34 | Active | –
C[C@@H]1CN(c2ccc(F)cc2)C(=O)c2cc(COc3ccc(OC(F)(F)F)cc3)nn21 | – | 5.39 | 2.66% | < 4.52 | – | –
C[C@@H]1CN(c2ccc(Cl)cc2)C(=O)c2cc(COc3ccc(Cl)cn3)nn21 | 51.2% | 5.91 | 0.94% | 5.48 | Active | –
C[C@@H]1CN(c2ccccc2F)C(=O)c2cc(COc3ccc(Cl)cn3)nn21 | 57.3% | 6.65 | 1.74% | 5.49 | Active | –
C[C@@H]1CN(c2c(F)cccc2F)C(=O)c2cc(COc3ccc(Cl)cn3)nn21 | 40.3% | 6.65 | 2.06% | 5.85 | Active | –
C[C@@H]1CN(c2ncccc2F)C(=O)c2cc(COc3ccc(Cl)cn3)nn21 | 32.4% | 6.44 | 1.64% | < 5.00 | Active | –

— ChEMBL document CHEMBL3616441, “Discovery of a Selective and CNS Penetrant Negative Allosteric Modulator of Metabotropic Glutamate Receptor Subtype 3 with Antidepressant and Anxiolytic Activity in Rodents” (J Med Chem, 2015)
